Results reported in ChEMBL document CHEMBL5055634 (J Med Chem, 2021).
Activity calls are given as the source filed them. The rule behind the calls is not given here.

Legend:
[1] = tested on: Pseudomonas aeruginosa PAO1; experiment: Binding affinity to Pseudomonas aeruginosa PA01 cell wall at 10 uM incubated for 1 hr in dark
Outline: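 Indirect cell-binding assay. Pelleted overnight PAO1 cells were resuspended and diluted 10-fold in PBS, then given compound at 10 μM for 1 h at 37 °C in the dark. After centrifugation, the supernatant visible spectrum (380–700 nm) was compared with the spectrum of each compound alone; a drop in absorbance indicates binding.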

DU-145 [2] = experiment: Antitumor activity against human DU-145 cells assessed as cell growth inhibition at 0.1 to 75 uM incubated for 72 hrs by MTT assay; assay type: functional, cell-based; conditions: dose 0.1-75 µM
Outline: (§1)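 MTT viability assay. Cells were plated at line-specific densities and left to attach 24 h, then exposed 72 h at 37 °C to 0.1–75 μM, eight replicates per concentration, with 0.2% DMSO controls. MTT was added for 3 h at 37 °C, formazan dissolved in DMSO and read at 570 nm. IC50 came from nonlinear regression; mean ± ES of 4/5 independent experiments.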

[3] = Induction of NO production aqueous solution assessed as nitrite level at 80 uM measured after 1 hr of white light irradiation by griess reagent based assay; assay type: functional
Outline: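 Griess assay. Aqueous compound at 160 μM was mixed 1:1 with Griess reagent, giving 80 μM, in a quartz cuvette. The mix was irradiated with a 300 W tungsten lamp at 40 cm for 15 min, 1 h or 2 h. Absorbance was read at 540 nm and nitrite quantified against a NaNO2 standard curve (5–50 μM).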

HCT-116 = experiment: Antitumour activity against human HCT-116 cells assessed as cell growth inhibition at 0.1 to 75 uM incubated for 72 hrs by MTT assay; assay type: functional, cell-based; conditions: dose 0.1-75 µM; outline: as §1
Pseudomonas aeruginosa [4] = experiment: Antimicrobial activity against Pseudomonas aeruginosa PA01 assessed as inhibition of microbial growth measured after 24 hrs by broth dilution method; assay type: functional; conditions: PAO1
Outline: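 Broth dilution MIC against P. aeruginosa PAO1. Overnight LB cultures (37 °C, 200 rpm) diluted 100-fold to 10^7 CFU/mL. Two-fold dilution series from 200 to 0.1 μg/mL, 24 h at 37 °C. MIC taken as the lowest concentration with no detectable turbidity. Run at least three times.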

MDA-MB-231 = experiment: Antitumour activity against human MDA-MB-231 cells assessed as cell growth inhibition at 0.1 to 75 uM incubated for 72 hrs by MTT assay; assay type: functional, cell-based; conditions: dose 0.1-75 µM; outline: as §1
PC-3 [5] = experiment: Antitumor activity against human PC-3 cells assessed as cell growth inhibition at 0.1 to 75 uM incubated for 72 hrs by MTT assay; assay type: functional, cell-based; conditions: dose 0.1-75 µM; outline: as §1
DU-145 [6] = experiment: […] against human DU-145 cells assessed as reduction in cell viability by measuring difference in IC50 pretreated for 24 hrs followed by blue light irradiation for 1 hr further incubated for 48 hrs in drug free medium by MTT assay; assay type: functional, cell-based
Outline: (§2)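 Prostate cells were treated for 24 h, irradiated 1 h with white or blue light (dark-kept comparison), then incubated 48 h in drug-free medium.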

PC-3 [7] = experiment: […] against human PC-3 cells assessed as reduction in cell viability by measuring difference in IC50 pretreated for 24 hrs followed by white light irradiation for 1 hr further incubated for 48 hrs in drug free medium by MTT assay; assay type: functional, cell-based; outline: as §2
PC-3 [8] = experiment: Antitumor activity against human PC-3 cells assessed as cell growth inhibition incubated for 72 hrs by MTT assay; assay type: functional, cell-based; conditions: PC-3, 72 h; outline: as §1
PC-3 [9] = experiment: […] against human PC-3 cells assessed as reduction in cell viability by measuring difference in IC50 pretreated for 24 hrs followed by blue light irradiation for 1 hr further incubated for 48 hrs in drug free medium by MTT assay; assay type: functional, cell-based; outline: as §2
DU-145 [10] = experiment: […] against human DU-145 cells assessed as reduction in cell viability by measuring difference in IC50 pretreated for 24 hrs followed by white light irradiation for 1 hr further incubated for 48 hrs in drug free medium by MTT assay; assay type: functional, cell-based; outline: as §2
Pseudomonas aeruginosa [11] = experiment: Photodynamic antimicrobial activity against Pseudomonas aeruginosa PA01 assessed as bacterial eradication at 10 uM incubated for 10 min in dark followed by irradiation with 20J/cm2 light by viability count technique; assay type: functional, organism-based; conditions: PAO1
Outline: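 Photoinactivation assay. Overnight cultures were diluted in 10 mM phosphate buffer, pH 7.4, to ~10^6 CFU/mL. Compound was added at 10 μM and held 10 min in the dark, then irradiated at 410 ± 10 nm (20 J/cm2); dark controls were not irradiated. Survivors were counted on LB agar after overnight 37 °C incubation and reported as CFU/mL; at least three independent experiments.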

| Activity [1] | MIC (Pseudomonas aeruginosa [4]) [µg/mL] | IC50 (PC-3 [8]) [nM] | Compound | Activity (DU-145 [2]) | Activity [3] [µM] | Activity (HCT-116) | Activity (MDA-MB-231) | Activity (PC-3 [5]) | Activity (DU-145 [6]) | Activity (PC-3 [7]) | Activity (PC-3 [9]) | Activity (DU-145 [10]) | Activity (Pseudomonas aeruginosa [11]) |
| --- | --- | --- | --- | --- | --- | --- | --- | --- | --- | --- | --- | --- | --- |
| Active | 25 | – | O=C(O)c1cn(C2CC2)c2cc(N3CCN(c4ccc([N+](=O)[O-])c(C(F)(F)F)c4)CC3)c(F)cc2c1=O | Active | 0.6 | Active | Active | Active | – | – | – | – | – |
| Active | 25 | – | CCn1cc(C(=O)OC)c(=O)c2cc(F)c(N3CCN(CCNc4ccc([N+](=O)[O-])c(C(F)(F)F)c4)CC3)cc21 | – | – | – | – | – | – | – | – | – | – |
| Active | 25 | < 3000 | O=C(O)c1cn(C2CC2)c2cc(N3CCN(CCCNc4ccc([N+](=O)[O-])c(C(F)(F)F)c4)CC3)c(F)cc2c1=O | Active | 6.2 | Active | Active | Active | inactive | inactive | inactive | inactive | – |
| Active | 25 | – | CCn1cc(C(=O)OC)c(=O)c2cc(F)c(N3CCN(c4ccc([N+](=O)[O-])c(C(F)(F)F)c4)CC3)cc21 | – | – | – | – | – | – | – | – | – | – |
| Active | 25 | – | CCn1cc(C(=O)O)c(=O)c2cc(F)c(N3CCN(CCCNc4ccc([N+](=O)[O-])c(C(F)(F)F)c4)CC3)cc21 | – | 1.8 | – | – | – | – | – | – | – | – |
| Active | 25 | – | COC(=O)c1cn(C2CC2)c2cc(N3CCN(CCCNc4ccc([N+](=O)[O-])c(C(F)(F)F)c4)CC3)c(F)cc2c1=O | Active | – | Active | Active | Active | – | – | – | – | – |
| Active | 25 | – | O=C(O)c1cn(C2CC2)c2cc(N3CCN(CCNc4ccc([N+](=O)[O-])c(C(F)(F)F)c4)CC3)c(F)cc2c1=O | Active | 0.5 | Active | Active | Active | – | – | – | – | – |
| Active | 25 | – | CCn1cc(C(=O)OC)c(=O)c2cc(F)c(N3CCN(CCCNc4ccc([N+](=O)[O-])c(C(F)(F)F)c4)CC3)cc21 | – | – | – | – | – | – | – | – | – | – |
| Active | 25 | – | CCn1cc(C(=O)O)c(=O)c2cc(F)c(N3CCN(CCNc4ccc([N+](=O)[O-])c(C(F)(F)F)c4)CC3)cc21 | – | 0.2 | – | – | – | inactive | inactive | inactive | inactive | inactive |
| Active | 25 | – | COC(=O)c1cn(C2CC2)c2cc(N3CCN(CCNc4ccc([N+](=O)[O-])c(C(F)(F)F)c4)CC3)c(F)cc2c1=O | Active | – | Active | Active | Active | – | – | – | – | – |
| Active | 25 | – | COC(=O)c1cn(C2CC2)c2cc(N3CCN(c4ccc([N+](=O)[O-])c(C(F)(F)F)c4)CC3)c(F)cc2c1=O | Active | – | Active | Active | Active | – | – | – | – | – |
| Active | 25 | – | CCn1cc(C(=O)O)c(=O)c2cc(F)c(N3CCN(c4ccc([N+](=O)[O-])c(C(F)(F)F)c4)CC3)cc21 | – | 3.1 | – | – | – | – | – | – | – | – |
